The subject of this assay is PC-3. The experiment in a line: Inhibition of prostate cancer (PC-3) cell proliferation. The settings on record: Homo sapiens. It is filed as functional, cell-based. The procedure, abridged:
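PC-3 cells, 8000/well, grown in RPMI 1640 with 10% FBS at 37 °C, 5% CO2. Exposed to the test agent in 10% FBS-supplemented RPMI 1640 for 48 h in six replicates. MTT at 0.5 mg/mL then added for 2 h at 37 °C, reduced dye dissolved in DMSO, absorbance read at 570 nm. IC50 taken from cell viability.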
Usually IC50 stands for the concentration at which inhibition is half-maximal. Lower therefore signals greater potency. On to `COc1cc2nc(N3CCN(C(=O)c4ccc(C(F)(F)F)cc4)CC3)nc(N)c2cc1OC`, for which the IC50 was over 100 µM.
As for `COc1ccc(S(=O)(=O)N2CCN(c3nc(N)c4cc(OC)c(OC)cc4n3)CC2)cc1`, inhibition was half-maximal at 39 µM (IC50).
`COc1cc2nc(N3CCN(S(=O)(=O)c4cccc(C(=O)O)c4)CC3)nc(N)c2cc1OC` gave an IC50 of 53 µM.
The figure for `COc1cc2nc(N3CCN(S(=O)(=O)c4ccc(Cl)s4)CC3)nc(N)c2cc1OC` is 25 µM; for `COc1cc2nc(N3CCN(S(=O)(=O)c4ccc(-c5ccccc5)cc4)CC3)nc(N)c2cc1OC` it is 4.2 µM; for `COc1cc2nc(N3CCN(S(=O)(=O)c4ccc(N)cc4N)CC3)nc(N)c2cc1OC` it is 67 µM.
The result for `COc1cc2nc(N3CCN(S(=O)(=O)c4ccc(-c5cc6ccccc6c6ccccc56)cc4)CC3)nc(N)c2cc1OC` reads 5.2 µM.
The figure for `COc1cc2nc(N3CCN(S(=O)(=O)c4ccc(-c5ccc(C(C)(C)C)cc5)cc4)CC3)nc(N)c2cc1OC` is 10 µM; for `COc1cc2nc(N3CCN(S(=O)(=O)c4cc(C(=O)O)c(Cl)cc4Cl)CC3)nc(N)c2cc1OC` it is 52 µM.
The compound `COc1cc2nc(N3CCN(C(=O)c4cccc(C#N)c4)CC3)nc(N)c2cc1OC` showed an IC50 of 82 µM.
`COc1cc2nc(N3CCN(S(=O)(=O)c4ccc(S(C)(=O)=O)cc4)CC3)nc(N)c2cc1OC` displayed an IC50 of 17 µM. Compared with the last compound, the IC50 is about 4.8-fold lower.
The result for `CCCOc1cc2nc(N3CCN(S(=O)(=O)c4ccc(-c5ccccc5)cc4)CC3)nc(N)c2cc1OCCC` reads 2.5 µM.
The figure for `CCCCOc1cc2nc(N3CCN(S(=O)(=O)c4ccc(-c5ccccc5)cc4)CC3)nc(N)c2cc1OCCCC` is 3.5 µM.
The result for `COc1cc2nc(N3CCN(S(=O)(=O)c4cc(Cl)ccc4Cl)CC3)nc(N)c2cc1OC` reads 60 µM; that for `COc1cc2nc(N3CCN(C(=O)c4cccc5ccccc45)CC3)nc(N)c2cc1OC`, 59 µM; that for `COc1cc2nc(N3CCN(S(=O)(=O)c4ccc5ccccc5c4)CC3)nc(N)c2cc1OC`, 15 µM.
In turn, `COc1cc2nc(N3CCN(S(=O)(=O)c4ccc(OC(F)(F)F)cc4)CC3)nc(N)c2cc1OC` displayed an IC50 of 25 µM.
Turning to `COc1cc2nc(N3CCN(S(=O)(=O)c4ccccc4[N+](=O)[O-])CC3)nc(N)c2cc1OC`, the IC50 was found to be 35 µM. This IC50 and that of the compound before are within 1.5-fold of each other.
`COc1cc2nc(N3CCN(C(=O)c4ccc(C(C)(C)C)cc4)CC3)nc(N)c2cc1OC` came in with a concentration for half-maximal inhibition (IC50) of 47 µM. The IC50 values of the last two compounds are within 1.5-fold of each other.
The figure for `COc1ccc(C(=O)N2CCN(c3nc(N)c4cc(OC)c(OC)cc4n3)CC2)cc1OC` is 71 µM; for `COc1cc2nc(N3CCN(C(=O)c4ccc(N)cc4)CC3)nc(N)c2cc1OC` it is over 100 µM; for `COc1cc2nc(N3CCN(S(=O)(=O)c4ccc(C(C)(C)C)cc4)CC3)nc(N)c2cc1OC` it is 4.1 µM.
The figure for `CC(C)Oc1cc2nc(N3CCN(S(=O)(=O)c4ccc(-c5ccccc5)cc4)CC3)nc(N)c2cc1OC(C)C` is 24 µM; for `COc1cc2nc(N3CCN(S(=O)(=O)c4ccc(Br)cc4)CC3)nc(N)c2cc1OC` it is 20 µM.
The result for `COc1cc2nc(N3CCN(S(=O)(=O)c4ccc([N+](=O)[O-])cc4)CC3)nc(N)c2cc1OC` reads 36 µM; that for `COc1cc2nc(N3CCN(C(=O)c4ccc(Cl)cc4)CC3)nc(N)c2cc1OC`, 60 µM; that for `COc1cc2nc(N3CCN(C(=O)c4ccc(C#N)cc4)CC3)nc(N)c2cc1OC`, 68 µM.
Consider `C=CCOc1cc2nc(N3CCN(S(=O)(=O)c4ccc(-c5ccccc5)cc4)CC3)nc(N)c2cc1OCC=C`, for which the IC50 was 3.3 µM.
`COc1cc2nc(N3CCN(S(=O)(=O)c4c(C(C)C)cc(C(C)C)cc4C(C)C)CC3)nc(N)c2cc1OC`: inhibition was half-maximal at 24 µM (IC50).
`COc1cc2nc(N3CCN(S(=O)(=O)c4cc(F)c(Cl)c(C(=O)O)c4)CC3)nc(N)c2cc1OC` gave an IC50 of 56 µM. This IC50 lies about 2.3-fold higher than the previous one.
The result for `COc1cc2nc(N3CCN(S(=O)(=O)c4ccc(C(=O)O)cc4)CC3)nc(N)c2cc1OC` reads 53 µM; that for `COc1cc2nc(N3CCN(S(=O)(=O)c4ccc(I)cc4)CC3)nc(N)c2cc1OC`, 15 µM; that for `COc1cc2nc(N3CCN(S(=O)(=O)c4cccc([N+](=O)[O-])c4)CC3)nc(N)c2cc1OC`, 32 µM.
As for `COc1cc2nc(N3CCN(S(=O)(=O)c4ccc(-c5ccc(C)cc5)cc4)CC3)nc(N)c2cc1OC`, the midpoint of inhibition, the IC50, lay at 3.4 µM. Against the preceding compound, the IC50 is about 9.4-fold lower.
The result for `COc1cc2nc(N3CCN(S(=O)(=O)c4ccc(-c5ccc(C(F)(F)F)cc5)cc4)CC3)nc(N)c2cc1OC` reads 3.3 µM; that for `COc1cc2nc(N3CCN(S(=O)(=O)c4cccc5ccccc45)CC3)nc(N)c2cc1OC`, 14 µM; that for `COc1cc2nc(N3CCN(C(=O)OCc4ccccc4)CC3)nc(N)c2cc1OC`, 63 µM.
The result for `CCCCc1ccc(-c2ccc(S(=O)(=O)N3CCN(c4nc(N)c5cc(OC)c(OC)cc5n4)CC3)cc2)cc1` reads 3.4 µM.
As for `COc1cc2nc(N3CCN(S(=O)(=O)c4ccc(-c5ccc(S(C)(=O)=O)cc5)cc4)CC3)nc(N)c2cc1OC`, inhibition was half-maximal at 7.2 µM (IC50).
The compound `COc1cc2nc(N3CCN(S(=O)(=O)c4ccc(C(F)(F)F)cc4)CC3)nc(N)c2cc1OC` showed an IC50 of 27 µM.
The result for `COc1cc2nc(N3CCN(C(=O)c4ccc([N+](=O)[O-])cc4)CC3)nc(N)c2cc1OC` reads 75 µM; that for `COc1cc2nc(N3CCN(S(=O)(=O)c4ccc(Cl)cc4)CC3)nc(N)c2cc1OC`, 23 µM; that for `COc1cc2nc(N3CCN(S(=O)(=O)c4ccc(C)cc4)CC3)nc(N)c2cc1OC`, 30 µM.
The result for `COc1cc2nc(N3CCN(S(=O)(=O)c4cccc5c(N(C)C)cccc45)CC3)nc(N)c2cc1OC` reads 29 µM; that for `COc1cc2nc(N3CCN(C(=O)C4COc5ccccc5O4)CC3)nc(N)c2cc1OC` (stereo not given) [DOXAZOSIN], 45 µM.

The values are drawn from ChEMBL document CHEMBL1138687, “Pharmacological exploitation of the alpha1-adrenoreceptor antagonist doxazosin to develop a novel class of antitumor agents that block intracellular protein kinase B/Akt activation” (J Med Chem, 2004).
